Reference: ChEMBL document CHEMBL5108069, “Selective C9orf72 G-Quadruplex-Binding Small Molecules Ameliorate Pathological Signatures of ALS/FTD Models” (J Med Chem, 2022)
Calls of active or inactive are those of the source. No cut-off for these calls is given here.

Columns and labels:
[1] = Permeability of compound in PBS buffer at 500 uM incubated for 18 hrs by PAMPA assay; type: ADME
Procedure, shortened: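 PAMPA: donor membrane coated with 4% lecithin in dodecane. 500 μM compound added to duplicate donor wells over PBS acceptor wells, incubated 18 h at 37 °C. Acceptor solution scanned 200–500 nm to find peak absorbance, referenced to equilibrium standards and a DMSO/PBS blank. n = 5.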

Quadruplex DNA [2] = assay: Binding affinity to 3'-FAM labeled C9orf72 (G4C2)4 G4 quadruplex DNA (unknown origin) assessed as decrease in fluorescence intensity by fluorescence intensity assay; type: nucleic-acid assay
Procedure, shortened: (§1)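 3'-FAM-labelled DNA (G4C2)4 G4 or RNA (G4C2)2 G4 annealed at 98 °C for 10 min in 10 mM K+ buffer (8 mM KCl, 2 mM KH2PO4, pH 6.8), 1 μM final, slowly cooled. Compound titrated 0.1–10 mM in same buffer at room temperature. Fluorescence read at ex/em 470/520 nm. KD from nonlinear one-site specific binding fit with Hill slope.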

N2a [3] = assay: Neuroprotective activity in mouse Neuro2a cells transfected DNA (G4C2)29 C9orf 72 ALS/FTD cell model assessed as increase in cell viability at 1 ug/ml by DAPI staining based immunofluorescence analysis; type: functional; conditions: dose 1.0 µg/ml
HT-22 = assay: Neuroprotective activity in retinoic acid and cAMP differentiated mouse HT-22 cells assessed as decrease in glutamate induced cellular ROS level incubated for 1 hrs by DCFH-DA based […]; type: functional, cell-based; conditions: DDE = dose-dependent effect
Procedure, shortened: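 HT22 cells differentiated for 48 h with 10 μM retinoic acid and 500 μM cAMP in DMEM with 0.5% FBS. 5 mM L-glutamate given for 24 h, then 10 μM DCFH-DA loaded for 30 min at 37 °C and washed off. Compounds at 2 μg/mL added for 1 h; Rosup served as positive control. DCF read at 488/525 nm on a plate reader. n = 18–42 wells from three batches.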

Erythrocyte [4] = assay: Hemolytic activity in rabbit RBC assessed as hemolysis at 1000 ug/ml incubated for 1 hr by microtiter plate method; type: toxicity, cell-based, Oryctolagus cuniculus; conditions: dose 1000 µg/ml
Procedure, shortened: (§2)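 Fresh rabbit red cells washed in PBS and used as a 2% suspension. Compounds diluted in PBS to final 250, 500 and 1000 μg/mL, mixed with an equal volume of cells, incubated 1 h at 37 °C. After centrifugation, supernatant absorbance read at 570 nm. Controls: 10% Triton X-100 (positive), 1% DMSO in PBS (negative). n = 3 preparations.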

Quadruplex DNA [5] = assay: Binding affinity to C9orf72 (G4C2)4 G4 quadruplex DNA (unknown origin) assessed as change in chemical shift at pH 7 in 25 to 45 degree C by one-dimensional 1H-NMR analysis; type: nucleic-acid assay
Procedure, shortened: (§3)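 Oligos (100 μM) annealed at 95 °C for 15 min, cooled slowly overnight in 70 mM KCl, 20 mM potassium phosphate, pH 7.0. NMR samples held 0.1 mM DNA or RNA. Compounds from ~50 mM DMSO-d6 stocks, titrated at G4:compound ratios 1:1 to 1:10 (RNA 1:3, 1:5, 1:10). Imino-region 1D 1H spectra at 25 °C; further spectra at pH 6 and 7, at 25, 35 and 45 °C.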

N2a [6] = assay: Neuroprotective activity in mouse Neuro2a cells transfected DNA (G4C2)29 C9orf 72 ALS/FTD cell model assessed as reduction in G4C2 RNA foci at 1 ug/ml incubated for 2 days by DAPI staining based immunofluorescence analysis; type: functional; conditions: dose 1.0 µg/ml, time 2.0 day
Procedure, shortened: (§4)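 Neuro2a cells on coverslips transfected with a pHR-Tre3G-29xGGGGCC-12xMS2 plasmid, then treated with compound at 1 μg/mL for 2 days. Fixed in 4% PFA and permeabilised. Hybridised 3 h at 46 °C with Cy3-labelled G4C2-target and Cy5-labelled CAGG probes, co-stained for hnRNP H, DAPI counterstain. Foci per cell counted by confocal microscopy; n = 17–25 coverslips from three batches.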

Quadruplex DNA [7] = assay: Binding affinity to C9orf72 (G4C2)4 G4 quadruplex DNA (unknown origin) assessed as compound-DNA complex formation at pH 6 in 25 degree C by circular dichroism spectroscopy; type: nucleic-acid assay
Procedure, shortened: (§5)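 G4 at 15 μM mixed with compound at 1:10 molar ratio, pH 6 or pH 7. CD spectra recorded at 25 °C in a 1 mm quartz cuvette as the mean of three scans, buffer subtracted.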

Drosophila [8] = assay: Inhibition of eye degeneration in GMR-GAL4-(G4C2)29 Drosophila expressing (G4C2)29 in eyes C9orf72 ALS/FTD model assessed as reduction in rough-eye phenotype at 100 uM, po incubated 7 day by stereomicroscopy; type: functional, organism-based
Procedure, shortened: (§6)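 Parent flies crossed on solid food containing compound at 100 μM, DMSO vehicle. F1 larvae fed continuously until eclosion, then moved to compound-free food. Eyes of day-7 adults imaged by CCD camera on a stereomicroscope, with SEM of heads. Affected and total eye area measured to give degeneration ratio. n = 7–18 flies.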

Quadruplex DNA [9] = assay: Binding affinity to C9orf72 (G4C2)4 G4 quadruplex DNA (unknown origin) assessed as compound-DNA complex formation at pH 7 in 25 degree C by circular dichroism spectroscopy; type: nucleic-acid assay; procedure, shortened: as §5
Quadruplex DNA [10] = assay: Binding affinity to C9orf72 (G4C2)2 G4 quadruplex RNA (unknown origin) assessed as compound-DNA complex formation at pH 7 in 25 degree C by circular dichroism spectroscopy; type: nucleic-acid assay; procedure, shortened: as §5
Quadruplex DNA [11] = assay: Binding affinity to C9orf72 (G4C2)4 G4 quadruplex DNA (unknown origin) assessed as change in chemical shift by one-dimensional 1H-NMR analysis; type: nucleic-acid assay; procedure, shortened: as §3
Quadruplex DNA [12] = assay: Binding affinity to C9orf72 (G4C2)4 G4 quadruplex DNA (unknown origin) assessed as change in chemical shift at pH 6 in 25 to 45 degree C by one-dimensional 1H-NMR analysis; type: nucleic-acid assay; procedure, shortened: as §3
N2a [13] = assay: Neuroprotective activity in mouse Neuro2a cells transfected DNA (G4C2)29 C9orf 72 ALS/FTD cell model assessed as CAGG RNA foci abundance at 1 ug/ml incubated for 2 days by DAPI staining based immunofluorescence analysis; type: functional; conditions: dose 1.0 µg/ml, time 2.0 day; procedure, shortened: as §4
HEK-293T [14] = assay: Cytotoxicity in human HEK293T cells assessed as reduction in cell viability upto 10 ug/ml incubated for 24 hrs by MTT assay; type: toxicity, cell-based; conditions: dose < 10 µg/ml
Procedure, shortened: (§7)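 HEK293T cells seeded at 5 × 10^3 per well, grown 24 h in DMEM with 10% FBS. Compounds in DMSO added at 0.1, 1 and 10 μg/mL for 24 h. MTT (5 mg/mL stock) added for 4 h at 37 °C, formazan dissolved in DMSO, absorbance read at 570 nm. n = 4 culture batches.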

Quadruplex DNA [15] = assay: Binding affinity to C9orf72 (G4C2)2 G4 quadruplex RNA (unknown origin) assessed as compound-DNA complex formation at pH 6 in 25 degree C by circular dichroism spectroscopy; type: nucleic-acid assay; procedure, shortened: as §5
Drosophila [16] = assay: Inhibition of eye degeneration in GMR-GAL4-(G4C2)29 Drosophila expressing (G4C2)29 in eyes C9orf72 ALS/FTD model assessed as reflective eyes at 100 uM, po incubated 7 day by stereomicroscopy; type: functional, organism-based; procedure, shortened: as §6
Quadruplex DNA [17] = assay: Stabilization of C9orf72 (G4C2)4 G4 quadruplex DNA (unknown origin) assessed as thermal stability by measuring melting temperature at pH 7 by circular dichroism spectroscopy; type: nucleic-acid assay
Procedure, shortened: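 G4 at 15 μM with compound at 1:10 molar ratio, pH 7. CD signal followed from 25 to 95 °C at 1 °C/min at one wavelength (290 nm for DNA G4). Absorbance normalised as (Abst − min)/(max − min), then fitted to a Boltzmann sigmoid.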

[18] = Inhibition of locomotor deficit in OK371-GAL4-(G4C2)29 Drosophila expressing (G4C2)29 in motor neuron C9orf72 ALS/FTD model assessed as reduction in flies staying at the bottom of flask at 100 uM, po during larval stage by climbing assay relative to control (Rvb= 18.25%); type: functional; parameters: scale not given: the % may be the effect or the level left
Procedure, shortened: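 Compound at 100 μM in solid food, DMSO vehicle, given from parental cross until F1 eclosion, then regular food. Climbing test on 7-day-old adults: percentage of flies remaining below 2 cm of the tube at 25 s. n = 8 experimental batches.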

Drosophila [19] = assay: Inhibition of eye degeneration in GMR-GAL4-(G4C2)29 Drosophila expressing (G4C2)29 in eyes C9orf72 ALS/FTD model assessed as smoothening of eyes at 100 uM, po incubated 7 day by stereomicroscopy; type: functional, organism-based; procedure, shortened: as §6
Quadruplex DNA [20] = assay: Binding affinity to 3'-FAM labeled C9orf72 (G4C2)2 G4 quadruplex RNA (unknown origin) assessed as decrease in fluorescence intensity by fluorescence intensity assay; type: nucleic-acid assay; procedure, shortened: as §1
Quadruplex DNA [21] = assay: Binding affinity to C9orf72 (G4C2)2 G4 quadruplex RNA (unknown origin) assessed as change in chemical shift by one-dimensional 1H-NMR analysis; type: nucleic-acid assay; procedure, shortened: as §3
HEK-293T [22] = assay: Cytotoxicity in human HEK293T cells assessed as reduction in cell viability upto 0.1 ug/ml incubated for 24 hrs by MTT assay; type: toxicity, cell-based; conditions: dose < 0.1 µg/ml; procedure, shortened: as §7
Erythrocyte [23] = assay: Hemolytic activity in rabbit RBC assessed as hemolysis at 250 to 1000 ug/ml incubated for 1 hr by microtiter plate method; type: toxicity, cell-based, Oryctolagus cuniculus; conditions: DDE = dose-dependent effect, dose 250-1000 µg/ml; procedure, shortened: as §2
Quadruplex DNA [24] = assay: Binding affinity to C9orf72 (G4C2)2 G4 quadruplex DNA (unknown origin) assessed as change in chemical shift by one-dimensional 1H-NMR analysis; type: nucleic-acid assay
Procedure, shortened: (§8)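 Oligonucleotide annealed at 100 μM by heating to 95 °C for 15 min, then cooled slowly to room temperature overnight in 70 mM KCl, 20 mM potassium phosphate, pH 7.0. NMR samples held 0.1 mM G4 in the same buffer. Compound stocks were about 50 mM in DMSO-d6. Titrated into G4; imino-region 1D 1H spectra recorded at 25 °C and compared with G4-only and DMSO control spectra.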

Quadruplex DNA [25] = assay: Binding affinity to human telomeric htel21-T18 (d[(GGGTTA)2GGGTTTGGG]) G4 quadruplex DNA assessed as change in chemical shift by one-dimensional 1H-NMR analysis; type: nucleic-acid assay; procedure, shortened: as §8

Structure (SMILES)	permeability [1]	Kd (Quadruplex DNA [2]) [mM]	Activity (N2a [3])	Activity (HT-22)	Activity (Erythrocyte [4])	Activity (Quadruplex DNA [5])	Activity (N2a [6])	Activity (Quadruplex DNA [7])	Activity (Drosophila [8])	Activity (Quadruplex DNA [9])	Activity (Quadruplex DNA [10])	Activity (Quadruplex DNA [11])	Activity (Quadruplex DNA [12])	Activity (HEK-293T [14])	Activity (Quadruplex DNA [15])	Activity (Drosophila [16])	Activity (Quadruplex DNA [17])	Activity [18] [%]	Activity (Drosophila [19])	Activity (Quadruplex DNA [21])	also measured
CC12CC3CC(C)(C1)CC(N)(C3)C2 [MEMANTINE]	Permeable																				
CC(=O)Cc1cc2c(c(O)c1C(=O)O)-c1c(c(O)c3oc4c(O[C@@H]5O[C@H](C(=O)O)[C@@H](O)[C@H](O)[C@H]5O)cccc4c(=O)c3c1O)CC2	Permeable	2.8	Active	Dde	Non-Toxic	Active	Active	Active	Active	Active	Active	Active	Active	Non-Toxic	Active	Active	Active	10.625	Active		Activity (N2a [13]): Active
CC(=O)Cc1cc2c(c(O)c1C(=O)O)-c1c(c(O)c3oc4c(O[C@@H]5OC(C(=O)O)=C[C@H](O)[C@H]5O)cccc4c(=O)c3c1O)CC2	Permeable	2.2	Active	Dde	Non-Toxic	Active	Active	Active	Active	Active	Active	Active	Active	Non-Toxic	Active	Active	Active	5.125	Active	Active	Kd (Quadruplex DNA [20]): 3 mM
COc1c2c(c(O)c3c(=O)c4cccc(O[C@@H]5OC(C(=O)O)=C[C@H](O)[C@H]5O)c4oc13)-c1c(cc(CC(C)=O)c(C(=O)O)c1O)CC2	Permeable	3		Dde		Active		Active		Active	Active	Active	Active		Active		Active				Activity (HEK-293T [22]): Toxic; Activity (Erythrocyte [23]): Dde
N=C(N)c1ccc(-c2ccc(-c3ccc(-c4ccc(C(=N)N)cn4)o3)o2)nc1	Impermeable											Active								Active	Activity (Quadruplex DNA [24]): Active; Activity (Quadruplex DNA [25]): Active
